Reference: ChEMBL document CHEMBL3997808 (J Med Chem, 2017)
Values after ≈ are worked out from the molar mass of the structure shown.

Key:
[1] = Inhibition of recombinant human cytochrome P450; type: ADME; details: recombinant enzyme
[2] = molecular target: Cytochrome P450 2C9 (Homo sapiens, UniProt P11712); assay: Inhibition of recombinant human CYP2C9; type: ADME
[3] = molecular target: Voltage-gated inwardly rectifying potassium channel KCNH2 (Homo sapiens, UniProt Q12809); assay: Inhibition of human ERG expressed in HEK293 cells; type: cell-based
Voltage-gated inwardly rectifying potassium channel KCNH2, sequence (Q12809 whole entry, the tested form may be a part): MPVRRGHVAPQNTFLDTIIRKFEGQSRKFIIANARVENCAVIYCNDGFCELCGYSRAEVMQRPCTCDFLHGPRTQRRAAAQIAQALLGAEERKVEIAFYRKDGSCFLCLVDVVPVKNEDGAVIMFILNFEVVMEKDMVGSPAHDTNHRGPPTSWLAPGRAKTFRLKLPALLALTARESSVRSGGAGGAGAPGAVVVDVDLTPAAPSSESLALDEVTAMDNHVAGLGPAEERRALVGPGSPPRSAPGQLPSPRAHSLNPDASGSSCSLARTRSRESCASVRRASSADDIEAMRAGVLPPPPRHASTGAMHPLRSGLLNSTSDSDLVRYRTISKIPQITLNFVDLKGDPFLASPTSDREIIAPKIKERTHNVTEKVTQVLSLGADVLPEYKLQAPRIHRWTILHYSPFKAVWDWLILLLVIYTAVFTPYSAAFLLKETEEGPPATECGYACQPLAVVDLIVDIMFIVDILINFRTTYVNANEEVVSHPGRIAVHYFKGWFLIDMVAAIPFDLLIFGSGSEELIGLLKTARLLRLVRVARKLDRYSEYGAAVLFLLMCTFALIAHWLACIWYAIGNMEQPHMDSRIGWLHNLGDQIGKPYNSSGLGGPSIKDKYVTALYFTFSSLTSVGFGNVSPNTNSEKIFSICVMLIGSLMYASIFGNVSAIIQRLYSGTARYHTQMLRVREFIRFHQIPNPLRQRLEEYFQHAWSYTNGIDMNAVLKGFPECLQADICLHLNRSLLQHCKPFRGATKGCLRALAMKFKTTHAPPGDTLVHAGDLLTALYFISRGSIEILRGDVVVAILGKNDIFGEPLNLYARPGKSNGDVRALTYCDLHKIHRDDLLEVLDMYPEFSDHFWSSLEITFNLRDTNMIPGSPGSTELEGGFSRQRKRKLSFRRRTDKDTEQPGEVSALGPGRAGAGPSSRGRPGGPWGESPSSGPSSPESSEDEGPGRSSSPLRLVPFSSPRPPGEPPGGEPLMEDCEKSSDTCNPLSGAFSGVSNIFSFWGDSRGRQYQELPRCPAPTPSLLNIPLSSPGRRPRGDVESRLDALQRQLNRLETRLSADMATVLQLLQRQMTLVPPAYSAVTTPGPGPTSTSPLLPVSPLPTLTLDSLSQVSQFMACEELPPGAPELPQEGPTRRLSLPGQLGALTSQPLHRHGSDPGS

[4] = system: Brain; assay: Drug uptake in Han Wistar rat brain at 2 mg/kg, iv administered as 4 hrs infusion; type: ADME, organism-based; details: in vivo
Procedure, shortened: (§1)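 Rats received a 4 h iv infusion, after which terminal tissue samples were collected. Parent drug concentrations were measured in each tissue and compared with blood levels.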

[5] = system: Blood; assay: Drug uptake in Han Wistar rat blood at 2 mg/kg, iv administered as 4 hrs infusion; type: ADME, organism-based; details: in vivo; procedure, shortened: as §1
[6] = Fraction unbound in rat blood; type: ADME, tissue-based
[7] = system: Kidney; assay: Drug uptake in Han Wistar rat kidney at 2 mg/kg, iv administered as 4 hrs infusion; type: ADME, organism-based; details: in vivo; procedure, shortened: as §1
[8] = system: Liver; assay: Drug uptake in Han Wistar rat liver at 2 mg/kg, iv administered as 4 hrs infusion; type: ADME, organism-based; details: in vivo; procedure, shortened: as §1
[9] = system: Colon; assay: Drug uptake in Han Wistar rat colon at 2 mg/kg, iv administered as 4 hrs infusion; type: ADME, organism-based; details: in vivo; procedure, shortened: as §1
[10] = Stability in human microsomes measured up to 45 mins; type: ADME, Microsome; details: 0.75 h
[11] = Drug metabolism in human hepatocytes assessed as 5-(hydroxy(phenyl)methyl)-N-((S)-5-methyl-4-oxo-2,3,4,5-tetrahydrobenzo[b][1,4]oxazepin-3-yl)-1H-1,2,4-triazole-3-carboxamide formation at 10 uM measured up to 4 hrs; type: ADME, cell-based, Hepatocyte
Procedure, shortened: (§2)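 Compound at 10 μM was incubated with hepatocyte suspensions at 1 million cells/mL. Incubation ran at 37°C under 5% CO2:95% O2 for up to 4 h.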

[12] = Oral bioavailability in cynomolgus monkey at 1.9 mg/kg; type: ADME, organism-based, Macaca fascicularis; details: in vivo
[13] = AUC in cynomolgus monkey at 1.9 mg/kg, po; type: ADME, organism-based, Macaca fascicularis; details: in vivo
[14] = Tmax in cynomolgus monkey at 1.9 mg/kg, po; type: ADME, organism-based, Macaca fascicularis; details: in vivo
[15] = Half-life in cynomolgus monkey at 1.2 mg/kg, iv; type: ADME, organism-based, Macaca fascicularis; details: in vivo
[16] = Cmax in rat at 2.1 mg/kg, po; type: ADME, organism-based; set-up: dose 2.1 mg/kg, route oral; details: in vivo
[17] = Tmax in rat at 2.1 mg/kg, po; type: ADME, organism-based; details: in vivo
[18] = Volume of distribution at steady state in rat at 1.1 mg/kg, iv; type: ADME, organism-based; details: in vivo, read-out: Vdss
[19] = Clearance in rat at 1.1 mg/kg, iv; type: ADME, organism-based; details: in vivo
[20] = Fraction unbound in cynomolgus monkey blood; type: ADME, tissue-based, Macaca fascicularis
[21] = Solubility of the compound in FaSSIF; type: physicochemical
[22] = AUC (0 to infinity) in rat at 2 mg/kg, po; type: ADME, organism-based; set-up: dose 2 mg/kg, route oral, time infinity; details: in vivo
[23] = molecular target: T1, Receptor-interacting serine/threonine-protein kinase 1 (Mus musculus, UniProt Q60855); assay: Displacement of (14-(2-{[3-({2-{[4-(cyanomethyl)phenyl]amino}-6-[(5-cyclopropyl-1H-pyrazol-3-yl)-amino]-4-pyrimidinyl}amino)propyl]amino}-2-oxoethyl)-16,16,18,18-tetramethyl-6,7,7a,8a,9,10,16,18-octahydrobenzo[2'',3'']indolizino-[8'',7'':5',6']pyrano[3',2':3,4]pyrido[1,2-a]indol-5-ium-2-sulfonate from mouse RIP1 (1 to 378 residues) expressed in baculovirus infected insect cells measured for 50 mins by fluorescence polarization assay
T1 sequence (Q60855 whole entry): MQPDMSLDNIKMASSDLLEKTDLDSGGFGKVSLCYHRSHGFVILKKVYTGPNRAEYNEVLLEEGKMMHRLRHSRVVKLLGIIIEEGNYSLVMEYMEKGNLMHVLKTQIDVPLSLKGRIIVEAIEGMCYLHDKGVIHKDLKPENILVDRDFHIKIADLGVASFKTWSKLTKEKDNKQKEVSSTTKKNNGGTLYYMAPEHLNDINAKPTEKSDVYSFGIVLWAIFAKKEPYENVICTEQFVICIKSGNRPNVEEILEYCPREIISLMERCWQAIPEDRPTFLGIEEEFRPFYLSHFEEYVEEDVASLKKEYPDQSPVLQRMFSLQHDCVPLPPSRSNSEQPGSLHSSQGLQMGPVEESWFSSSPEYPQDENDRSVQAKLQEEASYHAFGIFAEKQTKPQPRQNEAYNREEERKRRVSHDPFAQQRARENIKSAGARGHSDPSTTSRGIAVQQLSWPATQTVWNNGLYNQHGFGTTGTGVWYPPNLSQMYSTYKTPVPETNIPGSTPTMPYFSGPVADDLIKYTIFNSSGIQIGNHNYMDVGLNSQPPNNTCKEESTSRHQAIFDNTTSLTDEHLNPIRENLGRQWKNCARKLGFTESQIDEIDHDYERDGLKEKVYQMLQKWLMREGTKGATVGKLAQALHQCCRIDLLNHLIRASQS
Procedure, shortened: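 Competitive FP binding assay in which test compounds displace a fluorescently labeled ATP-competitive ligand from RIP1.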

[24] = Stability in rat microsomes measured up to 45 mins; type: ADME, Microsome; details: 0.75 h
[25] = Stability in dog microsomes measured up to 45 mins; type: ADME, Canis lupus familiaris, Microsome; details: 0.75 h
[26] = Drug metabolism in cynomolgus monkey hepatocytes assessed as 5-(hydroxy(phenyl)methyl)-N-((S)-5-methyl-4-oxo-2,3,4,5-tetrahydrobenzo[b][1,4]oxazepin-3-yl)-1H-1,2,4-triazole-3-carboxamide formation at 10 uM measured up to 4 hrs; type: ADME, cell-based, Macaca fascicularis, Hepatocyte; procedure, shortened: as §2
[27] = Drug metabolism in human hepatocytes assessed as (S)-5-benzyl-N-(4-oxo-2,3,4,5-tetrahydrobenzo[b][1,4]oxazepin-3-yl)-1H-1,2,4-triazole-3-carboxamide formation at 10 uM measured up to 4 hrs; type: ADME, cell-based, Hepatocyte; procedure, shortened: as §2
[28] = Drug metabolism in cynomolgus monkey hepatocytes assessed as (S)-5-benzyl-N-(4-oxo-2,3,4,5-tetrahydrobenzo[b][1,4]oxazepin-3-yl)-1H-1,2,4-triazole-3-carboxamide formation at 10 uM measured up to 4 hrs; type: ADME, cell-based, Macaca fascicularis, Hepatocyte; procedure, shortened: as §2
[29] = Drug metabolism in human hepatocytes assessed as (S)-3-amino-5-methyl-2,3-dihydrobenzo[b][1,4]oxazepin-4(5H)-one formation at 10 uM measured up to 4 hrs; type: ADME, cell-based, Hepatocyte; procedure, shortened: as §2
[30] = Drug metabolism in cynomolgus monkey hepatocytes assessed as (S)-3-amino-5-methyl-2,3-dihydrobenzo[b][1,4]oxazepin-4(5H)-one formation at 10 uM measured up to 4 hrs; type: ADME, cell-based, Macaca fascicularis, Hepatocyte; procedure, shortened: as §2
[31] = Drug metabolism in rat hepatocytes assessed as 5-benzyl-1H-1,2,4-triazole-3-carboxylic acid formation at 10 uM measured up to 4 hrs; type: ADME, cell-based, Hepatocyte; procedure, shortened: as §2
[32] = Drug metabolism in cynomolgus monkey hepatocytes assessed as glucuronide metabolite M569 formation at 10 uM measured up to 4 hrs; type: ADME, cell-based, Macaca fascicularis, Hepatocyte; procedure, shortened: as §2
[33] = Drug metabolism in cynomolgus monkey hepatocytes assessed as glucuronide metabolite M553 formation at 10 uM measured up to 4 hrs; type: ADME, cell-based, Macaca fascicularis, Hepatocyte; procedure, shortened: as §2
[34] = Kinetic solubility in phosphate buffer saline at pH 7.4 by chemiluminescence nitrogen detection method; type: physicochemical; details: phosphate buffered saline, read-out: Kinetic_solubility
Procedure, shortened: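 Kinetic aqueous solubility measured by chemiluminescent nitrogen detection (CLND) in phosphate-buffered saline pH 7.4. The solution was prepared from a DMSO stock of the inhibitor.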

[35] = system: Cynomolgus monkey; assay: Toxicity in cynomolgus monkey at 2 to 1000 mg/kg, po after 1 month; type: organism-based, Macaca fascicularis; details: in vivo, 730.5 h

Cytochrome P450 2C9, sequence (P11712 whole entry): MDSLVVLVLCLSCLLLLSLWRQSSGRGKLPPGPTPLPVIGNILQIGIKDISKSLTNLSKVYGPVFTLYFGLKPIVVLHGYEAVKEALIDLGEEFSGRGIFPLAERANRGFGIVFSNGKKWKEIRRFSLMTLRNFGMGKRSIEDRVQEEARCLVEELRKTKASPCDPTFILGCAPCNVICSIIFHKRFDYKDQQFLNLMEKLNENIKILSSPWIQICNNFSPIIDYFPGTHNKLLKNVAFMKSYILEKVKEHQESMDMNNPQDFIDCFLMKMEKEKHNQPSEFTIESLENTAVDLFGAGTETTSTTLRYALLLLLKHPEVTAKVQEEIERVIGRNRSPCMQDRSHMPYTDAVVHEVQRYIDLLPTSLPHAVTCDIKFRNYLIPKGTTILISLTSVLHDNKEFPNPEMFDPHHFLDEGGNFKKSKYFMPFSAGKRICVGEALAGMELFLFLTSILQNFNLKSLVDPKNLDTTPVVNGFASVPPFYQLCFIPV

SMILES: CN1C(=O)[C@@H](NC(=O)c2nnc(Cc3ccccc3)[nH]2)COc2ccccc21 [GSK2982772]
- inhibition (INH) [1]: Not Active
- IC50 [2]: 25 µM
- IC50 [3]: 195 µM
- Drug uptake [4]: 4%
- Drug uptake [5]: Active
- fraction unbound [6]: 0.042
- Drug uptake [7]: Active
- Drug uptake [8]: Active
- Drug uptake [9]: Active
- Stability [10]: Stable
- Drug metabolism [11]: Metabolite_Detected
- bioavailability [12]: 86%
- AUC [13]: 2900 ng·h/mL
- Tmax [14]: 1.8 h
- half-life [15]: 6.5 h
- Cmax [16]: 810 ng/mL
- Tmax [17]: 0.25 h
- Vd [18]: 2.7 L/kg
- clearance [19]: 17 mL/min/kg
- fraction unbound [20]: 0.11
- solubility [21]: 230 µg/mL (≈ 609 µM)
- AUC(0-inf) [22]: 2300 ng·h/mL
- IC50 [23]: 2.5 µM
- Stability [24]: Stable
- Stability [25]: Stable
- Drug metabolism [26]: Metabolite_Detected
- Drug metabolism [27]: Metabolite_Detected
- Drug metabolism [28]: Metabolite_Detected
- Drug metabolism [29]: Metabolite_Detected
- Drug metabolism [30]: Metabolite_Detected
- Drug metabolism [31]: Metabolite_Detected
- Drug metabolism [32]: Metabolite_Detected
- Drug metabolism [33]: Metabolite_Detected
- solubility kinetic [34]: 100 µg/mL (≈ 265 µM)
- Activity [35]: Non-Toxic
